Source: ChEMBL document CHEMBL1126801, “Synthesis and antiviral activity of 2'-substituted 9-[2-(phosphonomethoxy)ethyl]guanine analogues” (J Med Chem, 1993)

Experiments:
[1] = test system: Human betaherpesvirus 5; experiment: (§1) Tested in vitro against HCMV AD-169 strain in MRC-5 cells; format: functional, organism-based; details: Human betaherpesvirus 5, MRC5
In short: (§2)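 Plaque reduction assay against HCMV strain AD-169 in MRC-5 cells, giving a 50% inhibitory concentration. The top concentration tested was 100 μM, and inactivity there is scored NA.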

[2] = Toxic concentration, in CEM cells estimated by the XTT assay; format: toxicity, cell-based; details: human, CCRF-CEM (CEM) cells; read-out: TC50 (the source's name)
[3] = as §1; format: ADME, organism-based, MRC5; details: human betaherpesvirus 5, MRC-5 cells; read-out: TC50 (the source's name)
[4] = Ratio between TC50 against human immunodeficiency virus infected CEM cells and IC50 against CEM cells; format: functional, CCRF-CEM
In short: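 Selectivity index is TC50 divided by IC50. TC50 is the 50% toxic concentration from the XTT assay in CEM cells. IC50 is the 50% inhibitory concentration from the XTT assay in HIV-infected CEM cells.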

[5] = test system: Human immunodeficiency virus 1; experiment: Tested in vitro against human immunodeficiency virus (HIV) infected CEM cells using XTT assay (LAV-BRU strain); format: functional, organism-based; details: Human immunodeficiency virus 1, CCRF-CEM
In short: (§3)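 Anti-HIV XTT assay in HIV-infected CEM cells, using the LAV-BRU or HIV-HRF strain as the line names. The value is the 50% inhibitory concentration. The top concentration tested was 100 μM, and inactivity there is scored NA.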

[6] = (§4) Tested in vitro against HSV 2 G strain in vero cells; format: organism-based; details: human alphaherpesvirus 2, Vero cells; read-out: TC50 (the source's name)
[7] = test system: Human alphaherpesvirus 2; experiment: as §4; format: functional, organism-based, herpes simplex virus; details: Human alphaherpesvirus 2, Vero
In short: (§5)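 Plaque reduction assay against HSV-2 strain G in Vero cells, giving a 50% inhibitory concentration. The top concentration tested was 100 μM, and inactivity there is scored NA.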

[8] = test system: Human betaherpesvirus 5; experiment: Tested in vitro against HCMV from WI-38 cells; NA= not active at 100 uM; format: functional, organism-based
[9] = test system: Human alphaherpesvirus 2; experiment: Tested in vitro against HSV 2 from WI-38 cells; NA= not active at 100 uM; format: functional, organism-based
[10] = test system: Human immunodeficiency virus 1; experiment: Tested in vitro against human immunodeficiency virus (HIV) infected CEM cells using XTT assay (HIV-HRF strain); NA = not active at 100 uM; format: functional, organism-based; details: ccrf-cem; in short: as §3
[11] = Tested in vitro against HSV 2 from Wi-38 cells; format: organism-based; details: human alphaherpesvirus 2, WI-38 cells; read-out: TC50 (the source's name)
[12] = Tested in vitro against HCMV from WI-38 cells; format: organism-based; details: human betaherpesvirus 5, WI-38 cells; read-out: TC50 (the source's name)
[13] = test system: CCRF-CEM; experiment: Cell growth toxicity against CEM cells after treatment with compound for 72 hours; format: functional; details: Homo sapiens
In short: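 Cytotoxicity in CEM cells: cells counted after 72 h drug exposure; the value is the concentration giving 50% cell growth toxicity.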

[14] = test system: Human alphaherpesvirus 2; experiment: Tested in vitro against HSV 2 G strain in vero cells; NA= not active at 100 uM; format: functional, organism-based; in short: as §5
[15] = test system: Human immunodeficiency virus 1; experiment: Tested in vitro against human immunodeficiency virus (HIV) infected CEM cells using XTT assay (HIV-HRF strain); format: functional, organism-based; details: Human immunodeficiency virus 1, CCRF-CEM; in short: as §3
[16] = Tested in vitro against HSV 2 from WI-38 cells; format: organism-based; details: human alphaherpesvirus 2, WI-38 cells; read-out: TC50 (the source's name)
[17] = test system: Human immunodeficiency virus 1; experiment: Tested in vitro against human immunodeficiency virus (HIV) infected CEM cells using XTT assay (LAV-BRU strain); NA = not active at 100 uM; format: functional, organism-based; details: ccrf-cem; in short: as §3
[18] = test system: Human betaherpesvirus 5; experiment: Tested in vitro against HCMV from WI-38 cells; NA= not active at 100 uM as determined in WI-38 cells; format: functional, organism-based
[19] = test system: Human betaherpesvirus 5; experiment: Tested in vitro against HCMV AD-169 strain in MRC-5 cells; NA= not active at 100 uM; format: functional, organism-based; details: mrc5; in short: as §2
[20] = test system: Human alphaherpesvirus 2; experiment: as §4; format: functional, organism-based; details: Human alphaherpesvirus 2, Vero; in short: as §5

Row | SMILES | IC50 [1] | CC50 [2] | CC50 [3] | Selectivity index [4] | IC50 [5] | CC50 [6] | CC50 [13] | IC50 [14] | also measured
1 | Nc1nc2c(ncn2CC(CO)OCP(=O)(O)O)c(=O)[nH]1 (single isomer, unassigned; form 1) | 1.6 µM | > 500 µM | > 310 µM | > 1 | 500 µM | > 310 µM |  |  | IC50 [7]: 97 µM
2 | Nc1nc(O)c2ncn(C[C@H](OCP(=O)(O)O)C3CC3)c2n1 |  | > 1000 µM |  |  |  |  |  |  | IC50 [8]: Not Active; IC50 [9]: Not Active; IC50 [10]: Not Active; CC50 [11]: > 300 µM; CC50 [12]: > 300 µM
3 | [N-]=[N+]=NCC(Cn1cnc2c(O)nc(N)nc21)OCP(=O)(O)O (single isomer, unassigned; form 1) | 33 µM | > 1000 µM | > 300 µM | > 200 |  | > 300 µM | > 1400 µM | Not Active | IC50 [15]: 5 µM
4 | CC[C@H](Cn1cnc2c(O)nc(N)nc21)OCP(=O)(O)O |  | 1000 µM |  | 19 |  |  |  |  | IC50 [8]: Not Active; IC50 [9]: Not Active; CC50 [16]: > 300 µM; CC50 [12]: > 300 µM; IC50 [15]: 54 µM
5 | Nc1nc(O)c2ncn(C[C@H](CCO)OCP(=O)(O)O)c2n1 | 162 µM | > 500 µM | > 300 µM |  |  | 300 µM |  | Not Active | IC50 [17]: Not Active
6 | C=C[C@H](Cn1cnc2c(O)nc(N)nc21)OCP(=O)(O)O |  | > 1000 µM |  | >77 |  |  | > 1590 µM |  | IC50 [18]: Not Active; CC50 [12]: > 300 µM; IC50 [15]: 13 µM
7 | Nc1nc(O)c2ncn(CC(CCl)OCP(=O)(O)O)c2n1 (single isomer, unassigned; form 2) | 112 µM | > 500 µM | 300 µM | > 10 | 50 µM | 300 µM | > 1500 µM | Not Active | 
8 | [N-]=[N+]=NCC(Cn1cnc2c(O)nc(N)nc21)OCP(=O)(O)O (single isomer, unassigned; form 2) | 15 µM | > 1000 µM | > 300 µM | > 20 |  | > 300 µM | 134 µM | Not Active | IC50 [15]: 51 µM
9 | Nc1nc(O)c2ncn(CC(CF)OCP(=O)(O)O)c2n1 (single isomer, unassigned; form 2) | 150 µM | > 500 µM | > 310 µM | > 71 | 7 µM | > 310 µM | 93 µM |  | 
10 | Nc1nc(O)c2ncn(C[C@H](CCF)OCP(=O)(O)O)c2n1 |  | > 500 µM | 300 µM |  |  | 300 µM |  | Not Active | IC50 [19]: Not Active; IC50 [17]: Not Active
11 | [N-]=[N+]=NCC[C@@H](Cn1cnc2c(O)nc(N)nc21)OCP(=O)(O)O |  | > 500 µM | 300 µM |  |  | 300 µM |  | Not Active | IC50 [19]: Not Active; IC50 [17]: Not Active
12 | C[C@H](Cn1cnc2c(O)nc(N)nc21)OCP(=O)(O)O | 16 µM | > 500 µM | > 330 µM | >500 | 1 µM | > 330 µM | 180 µM |  | IC50 [20]: 82 µM
13 | Nc1nc(O)c2ncn(C[C@@H](CCO)OCP(=O)(O)O)c2n1 |  | > 450 µM |  |  |  | 300 µM |  | Not Active | IC50 [17]: Not Active
14 | Nc1nc(O)c2ncn(CC(CCl)OCP(=O)(O)O)c2n1 (single isomer, unassigned; form 1) | 51 µM | > 500 µM | > 300 µM | > 11 | 45 µM | > 300 µM | 870 µM | Not Active | 
15 | CC[C@@H](Cn1cnc2c(O)nc(N)nc21)OCP(=O)(O)O |  | > 500 µM | 300 µM | >2 |  | 300 µM |  | Not Active | IC50 [19]: Not Active; IC50 [15]: 252 µM
16 | Nc1nc(O)c2ncn(CC(CF)OCP(=O)(O)O)c2n1 (single isomer, unassigned; form 1) | 136 µM | > 500 µM | > 310 µM | > 63 | 8 µM | > 310 µM | 427 µM |  | 
17 | C[C@@H](Cn1cnc2c(O)nc(N)nc21)OCP(=O)(O)O | 16 µM |  | > 330 µM | 25 | 12 µM | > 330 µM | 12 µM |  | IC50 [20]: 43 µM
18 | C=C[C@@H](Cn1cnc2c(O)nc(N)nc21)OCP(=O)(O)O |  | > 1000 µM | > 300 µM | >20 |  | 300 µM | > 1590 µM | Not Active | IC50 [19]: Not Active; IC50 [15]: 49 µM
19 | Nc1nc(O)c2ncn(CC(CO)OCP(=O)(O)O)c2n1 (single isomer, unassigned; form 2) | 0.8 µM |  | > 310 µM | < 1 | > 500 µM | > 310 µM |  |  | IC50 [20]: 99 µM
20 | Nc1nc(O)c2ncn(C[C@@H](OCP(=O)(O)O)C3CC3)c2n1 |  | 91 µM |  |  |  | 300 µM |  | Not Active | IC50 [10]: Not Active
21 | Nc1nc2c(ncn2CCOCP(=O)(O)O)c(=O)[nH]1 [GS-438] | 0.09 µM |  | 30 µM | 75 | 0.2 µM | 17 µM | 0.2 µM |  | IC50 [20]: 1.1 µM
